From PubChem BioAssay AID720574 (Broad Institute, 2013)
“And” between values parts separate entries of the source, which are not always exact repeats. Identical values can stand only once. About 140 (0.15%) of roughly 96,000 compounds were called active. Shown is part of a subset that was picked to be rich in actives. A number with no mark means an inactive call.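 How the source made its calls: active means mean replicate inhibition above about 25%, with at least 55% of replicates also reaching it (limit read from the data, passing the limit was not always enough); inconclusive means only one of those two conditions met; inactive means neither condition met.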

The molecules below were run against Lysine-specific demethylase 4C (Homo sapiens) (UniProt Q9H3R0) (assay: KDM4C H3K9me3 demethylation inhibition – biochemical, single concentration HTS, primary screen (AID 720574)). Settings: GST-KDM4C 2-372, H3K9me3 peptide, LANCE TR-FRET; at 12.5 µM; stronger effect = higher value.
Summary of the method: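 Test system: N-terminal GST-fused human GASC-1 (KDM4C) fragment, residues 2-372; quantity: GASC-1 enzyme at 10 nM final in reaction; dosing: single dose; schedule: 30 min demethylation and 1 h detection at room temperature; signal: LANCE TR-FRET, excitation 340 nm, emissions 618 and 671 nm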

Sequence of Lysine-specific demethylase 4C (Homo sapiens) (Q9H3R0 2-372 limits assumed): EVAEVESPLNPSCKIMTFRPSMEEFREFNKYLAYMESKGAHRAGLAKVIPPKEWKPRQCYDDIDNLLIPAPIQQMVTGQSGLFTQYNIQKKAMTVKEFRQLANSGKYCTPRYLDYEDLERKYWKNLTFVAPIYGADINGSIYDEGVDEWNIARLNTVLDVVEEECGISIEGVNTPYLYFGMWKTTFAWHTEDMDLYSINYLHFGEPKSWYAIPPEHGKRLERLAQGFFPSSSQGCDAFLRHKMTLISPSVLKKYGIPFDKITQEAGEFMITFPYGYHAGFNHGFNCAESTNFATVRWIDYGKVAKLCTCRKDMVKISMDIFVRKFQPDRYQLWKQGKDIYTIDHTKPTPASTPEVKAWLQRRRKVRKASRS

Row | SMILES | inhibition
1 | COc1ccc(S(=O)(=O)N(C)C[C@H]2OCCCC[C@H](C)Oc3ccc(NC(=O)Nc4ccc5c(c4)OCO5)cc3C(=O)N([C@@H](C)CO)C[C@@H]2C)cc1 | 15.8%
2 | CN(C)CC(=O)Nc1ccc2c(c1)[C@H]1C[C@@H](CC(=O)NCc3ccc(Cl)cc3)O[C@@H](CO)[C@H]1O2 | -0.979%
3 | COc1ccc(NC(=O)N(C)C[C@H]2OCCCC[C@@H](C)Oc3ccc(NC(=O)NC4CCCCC4)cc3C(=O)N([C@H](C)CO)C[C@H]2C)cc1 | -1.08%
4 | COc1ccc(S(=O)(=O)N(C)C[C@H]2Oc3c(NC(=O)CCCCCC(=O)Nc4ccccc4N)cccc3C(=O)N([C@H](C)CO)C[C@H]2C)cc1 | 0.35%
5 | CN1C(=O)c2cc(NC(=O)C3CCC3)ccc2OC[C@@H]2O[C@@H](CC(=O)NCc3ccccc3F)CC[C@@H]21 | -1.68%
6 | CO[C@@H](CN(C)S(=O)(=O)c1ccccc1)[C@H](C)CN(Cc1ccccc1Cl)[C@H](C)CO | 1.1%
7 | COc1cccc(-c2ccc3n(c2=O)C[C@@H]2[C@@H](CO)[C@H](C(=O)NC4CCC4)[C@H]3N2C)c1 | 1.02%
8 | O=C(c1ccccn1)N1CC2(C1)[C@@H](c1ccccc1)[C@@H](CO)N2C(=O)C1CCC1 | -1.3%
9 | NCC[C@H]1CC[C@H](NC(=O)C2CC2)[C@@H](CO)O1 | 0.258%
10 | O=C(C[C@H]1CC[C@H]2[C@@H](COC[C@H](O)CN2S(=O)(=O)c2cccc(F)c2)O1)NC1CCC1 | 0.711%
11 | C/C=C/c1ccccc1[C@@H]1[C@@H](C#N)N(C(=O)Cc2ccccn2)[C@H]1CO | 0.483%
12 | COc1ccccc1C#Cc1cnc2c(c1)C(=O)N([C@H](C)CO)C[C@H](C)[C@H](CN(C)S(=O)(=O)c1cn(C)cn1)O2 | -1.15%
13 | COc1ccc(CN(C)C[C@@H]2Oc3ccc(NC(=O)Nc4ccc(F)cc4)cc3CC(=O)N([C@@H](C)CO)C[C@H]2C)cc1 | -0.133%
14 | COCC(=O)NC[C@@H]1[C@@H](c2ccc(C3=CCCC3)cc2)[C@@H](CO)N1C(C)=O | 3.61%
15 | O=C(CC(F)(F)F)N1C[C@H]2[C@@H](c3ccccc31)[C@H](CO)N2C(=O)Cc1ccccc1 | -2.83%
16 | CC(=O)N1[C@H](CO)[C@H](c2ccc(-c3ccccc3)cc2)[C@H]1CNC(=O)NC(C)C | -0.299%
17 | COc1cccc(NC(=O)N[C@@H]2CC[C@H](CC(=O)Nc3ccccc3)O[C@@H]2CO)c1 | -0.777%
18 | CO[C@@H]1CN(C)C(=O)c2cc(NC(=O)C3CCCC3)ccc2OC[C@H](C)N(C)C[C@@H]1C | -0.0185%
19 | Cc1ccccc1S(=O)(=O)N1[C@@H]2CNC[C@H]1C2c1ccc(-c2cccnc2)cc1 (some centres undefined) | -0.633% and -0.155%
20 | N[C@@H]1CC[C@H](CCn2cc(C3CC3)nn2)O[C@@H]1CO | 57.3% (active)

Row | SMILES | inhibition
21 | COc1ccc2c3c(n(C)c2c1)[C@@H](CO)N(C(=O)Nc1ccc(F)cc1)CC31CCN(C(=O)c2cccnc2)CC1 | -1.49%
22 | Cc1cccc(S(=O)(=O)N2C[C@@H](O)COC[C@H]3O[C@H](CC(=O)N4CCN(C)CC4)CC[C@@H]32)c1 | -1%
23 | O=C(Cc1ccncc1)N1CC[C@@H]2[C@@H](CO)Nc3ccc(C4=CCCCC4)cc3[C@@H]21 | 0.328%
24 | CCC(=O)Nc1ccc2c(c1)C(=O)N(C)C[C@@H](OC)[C@@H](C)CN(C(=O)CN(C)C)[C@@H](C)CO2 | 1.55%
25 | CN(C)C(=O)C[C@@H]1C[C@@H]2c3cc(NC(=O)NC4CCCCC4)ccc3O[C@@H]2[C@H](CO)O1 | -1.19%
26 | CO[C@@H]1CN(C)C(=O)c2cc(NC(=O)c3cccc(Oc4ccccc4)c3)ccc2OC[C@H](C)NC[C@@H]1C | -0.467%
27 | COc1cccc(C(=O)Nc2ccc3c(c2)C(=O)N(C)[C@@H]2CC[C@@H](CC(=O)NCCCN4CCOCC4)O[C@@H]2CO3)c1 | -0.807%
28 | CO[C@H]1CN(C)C(=O)c2ccc(NC(C)=O)cc2OC[C@H](C)N(C(=O)Cc2ccccn2)C[C@@H]1C | 0.463%
29 | COC(=O)C[C@H]1CC[C@H]2[C@@H](COc3ccc(NC(=O)Nc4cccc(F)c4)cc3C(=O)N2C)O1 | -1.5%
30 | Cc1noc(C)c1NC(=O)N(C)C[C@@H]1OCCCC[C@H](C)Oc2ccc(NC(=O)c3ccccc3)cc2C(=O)N([C@@H](C)CO)C[C@@H]1C | 1.18%
31 | CC(C)NC(=O)N1C[C@@H]2[C@H](c3ccccc31)[C@@H](CO)N2Cc1ccc(Cl)cc1 | 1.62%
32 | COCC(=O)N1[C@H](CO)[C@H](c2ccccc2)C12CN(C(=O)NC1CCCCC1)C2 | 0.705%
33 | Cc1ccc(S(=O)(=O)N[C@H]2CC[C@@H](CC(=O)N3CCc4ccccc4C3)O[C@H]2CO)cc1 | 0.126%
34 | CCC(=O)Nc1ccc2c(c1)C(=O)N(C)[C@@H]1CC[C@H](CC(=O)NCc3ccccc3)O[C@H]1CO2 | 1.95%
35 | O=C(NC1CCCC1)[C@H]1[C@H](CO)[C@H]2Cn3c(ccc(-c4ccccc4)c3=O)[C@H]2N1CCc1ccccc1 | 3.27%
36 | C[C@H](CO)N1C[C@H](C)[C@H](CN(C)C(=O)C2CC2)Oc2cc(-c3cccnc3)ccc2S1(=O)=O | 0.237%
37 | C[C@H]1CN([C@@H](C)CO)C(=O)c2cc(C#Cc3ccccc3F)cnc2O[C@H]1CN(C)C | 28.4% (active)
38 | CCCN1[C@@H]2c3ccc(-c4ccccc4OC)c(=O)n3C[C@H]1[C@H](CO)[C@H]2C(=O)NCc1ccccn1 | 0.442%
39 | COCc1cn(CC[C@@H]2CC[C@@H](NC(=O)Cc3cccnc3)[C@@H](CO)O2)nn1 | 1.27%
40 | CN1CCN(C(=O)C[C@H]2CC[C@@H]3[C@H](COC[C@@H](O)CN3CC3CCCC3)O2)CC1 | 6.35%

Row | SMILES | inhibition
41 | O=C(C[C@@H]1C=C[C@@H](NC(=O)c2cccnc2)[C@H](CO)O1)NCc1ccncn1 | 1.05%
42 | O=C(CC1CC1)N1[C@@H]2CN(S(=O)(=O)c3ccccc3F)c3ccccc3[C@@H]2[C@@H]1CO | 2%
43 | COc1ccc(NC(=O)N(C)C[C@@H]2Oc3ccc(NS(=O)(=O)c4ccc(C)cc4)cc3CC(=O)N([C@@H](C)CO)C[C@H]2C)cc1 | 6.92%
44 | C[C@H](CO)N1C[C@H](C)[C@@H](CN(C)S(=O)(=O)c2ccccc2)Oc2ncc(C#Cc3ccccc3F)cc2C1=O | -3.49%
45 | C[C@@H]1CN([C@@H](C)CO)S(=O)(=O)c2ccc(C#Cc3ccc(F)cc3)cc2O[C@H]1CN(C)C(=O)NC1CCCC1 | 55.9% (active)
46 | O=C(Cc1ccncc1)N[C@@H]1CC[C@H](CCn2cc(-c3ccccc3F)nn2)O[C@H]1CO | -1.33%
47 | CCC(=O)Nc1ccc2c(c1)C(=O)N(C)C[C@H](OC)[C@H](C)CN(CCC(F)(F)F)[C@H](C)CO2 | -0.234%
48 | CO[C@H]1CN(C)C(=O)c2ccc(NC(=O)C3CCC3)cc2OC[C@H](C)NC[C@@H]1C | -0.842%
49 | CNC(=O)C[C@@H]1CC[C@@H]2[C@@H](COc3ccc(NC(=O)Nc4ccccc4OC)cc3C(=O)N2C)O1 | -0.148%
50 | CCC(=O)Nc1ccc2c(c1)C(=O)N(C)[C@H]1CC[C@H](CC(=O)NCC3CCCCC3)O[C@H]1CO2 | -0.841%
51 | CC(C)NC(=O)N1[C@H](CNC(=O)CN(C)C)[C@@H](c2ccccc2)[C@@H]1CO | -0.351%
52 | CC(C)(C)[S@](=O)N1Cc2cc(C(=O)N[C@@H]3CCN(Cc4ccccc4)C3)nc(-c3cccc(-c4ccncc4)c3)c2[C@@H]1CCO | -0.764%
53 | CCC(=O)Nc1ccc2c(c1)C(=O)N(C)C[C@@H](OC)[C@H](C)CN(Cc1cccnc1)[C@@H](C)CO2 | -0.624%
54 | C[C@@H]1CN([C@@H](C)CO)S(=O)(=O)c2ccc(-c3ccccc3F)cc2O[C@H]1CN(C)Cc1cncnc1 | 5.07%
55 | C[C@H](CO)N1C[C@H](C)[C@@H](CN(C)Cc2ccc(-c3ccccc3)cc2)Oc2ccc(NC(=O)Cn3cnnn3)cc2C1=O | -1.72%
56 | CCCNC(=O)C[C@@H]1CC[C@H]2[C@H](COc3ccc(NC(=O)CCC)cc3C(=O)N2C)O1 | 1.75%
57 | Cc1cccc(S(=O)(=O)N2C[C@@H]3[C@H](c4ccccc42)[C@H](CO)N3CC2CCOCC2)c1 | -0.667%
58 | CS(=O)(=O)N1CC2(C1)[C@H](c1ccccc1)[C@H](CO)N2Cc1ccc(F)cc1 | 0.43%
59 | CC(=O)N1CC2(C1)[C@@H](c1ccccc1)[C@@H](CO)N2C(=O)c1cnccn1 | 0.148%
